TAAR1 antag – human TAAR1 antagonists, primary screen, Fluo-8 calcium fluorescence, CHO RD-HGA16 cells | Trace amine-associated receptor 1 (Homo sapiens), Q96RJ0 | antagonist | inhibition, % at 3 µM | 360,000 compounds, 1.5% hits;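 active = inhibition above a per-plate cutoff, the mean inhibition of test compounds on that plate plus 3 SD, cut at about 49% in these data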;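 note: 0% = DMSO plus EC80 beta-PEA response and 100% = DMSO alone without agonist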
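Test system: CHO RD-HGA16 cells bearing hTAAR1 | Reagent: β-PEA, EC80 | Compound dosing: 3 µM, single point | Schedule: Dye loading 75 min at 37 °C, then 30 min room temperature | Signal: Calcium fluorescence with Fluo-8 | Evaluation: Percent inhibition of PEA-evoked calcium signal, max/basal emission ratio | Control set: DMSO-only wells and EC80 β-PEA-stimulated wells | Repeats: Singlicate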
OX1R antag-1 – OX1R (HCRTR1) antagonists, primary screen, fluorescence, CHO/OX1R cells, Fluo-8 calcium, orexin A | Orexin/Hypocretin receptor type 1 (Homo sapiens), O43613 | Fluo-8 calcium fluorescence | inhibition, % at 5 µM | 330,000 compounds, 0.43% hits;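 active = inhibition above its plate's threshold, mean inhibition of all tested compounds on the plate plus 3 SD, cut at about 37% in these data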;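 note: 0% = orexin A challenge wells and 100% = SB-334867-A antagonist wells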
Target sequence (O43613 whole entry, looked up): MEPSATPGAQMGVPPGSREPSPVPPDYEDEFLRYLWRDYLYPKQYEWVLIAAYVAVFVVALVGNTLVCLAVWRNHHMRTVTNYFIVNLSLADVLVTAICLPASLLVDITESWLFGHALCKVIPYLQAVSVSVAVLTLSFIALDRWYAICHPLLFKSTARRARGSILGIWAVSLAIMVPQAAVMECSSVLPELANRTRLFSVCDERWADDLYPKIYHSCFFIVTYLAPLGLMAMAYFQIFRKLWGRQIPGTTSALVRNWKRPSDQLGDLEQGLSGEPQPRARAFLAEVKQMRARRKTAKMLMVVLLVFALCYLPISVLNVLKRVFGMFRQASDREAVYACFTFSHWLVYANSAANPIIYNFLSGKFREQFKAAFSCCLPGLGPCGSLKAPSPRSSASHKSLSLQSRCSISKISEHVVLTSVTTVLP
OX1R antag-2 – antagonists of human orexin 1 receptor (OX1R); 330,000 compounds, 1.8% hits; Orexin/Hypocretin receptor type 1 (Homo sapiens), O43613; AID 485270, 2010; inhibition, % at 6.6 µM; OX1R-expressing cells, FRET antagonist read-out; in the data active = inhibition mostly above about 38%, no sharp cut-off; inactive = mostly below about 40%;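 note: 0% = agonist challenge alone and 100% = reference antagonist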
TAAR1 agonist – human TAAR1 agonists, primary screen, Fluo-8 calcium fluorescence, CHO RD-HGA16 cells; vehicle wells 0%, saturating PEA agonist 100%; 360,000 compounds, 0.99% hits; activation, % at 3 µM; AID 624467, 2012;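 active = activation above the mean activation of all test compounds in the run plus 3 SD, cut at about 38% in these data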
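Benchmarks: low control DMSO, high control PEA (EC100); System: CHO RD-HGA16 cells carrying human TAAR1 plus Gα16; Detection: Fluo-8 fluorescence, 5 s baseline then 140 s kinetic read; Schedule: 17-24 h plating, Fluo-8 75 min 37 °C, 30 min RT; Read-out basis: % activation from peak over basal fluorescence ratio, DMSO-to-PEA scaled.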
CHO parental Ca – ATP-evoked calcium signal inhibitors, parental CHO, primary screen, counter-screen for OX1R antagonist project, cell-based, fluorescence, Fluo-8 calcium dye. parental CHO-K1, ATP-induced calcium, Fluo-8 fluorescence. inhibition, % at 5.6 µM. 330,000 compounds, 0.63% hits. AID 463079, 2010;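 active = inhibition above that plate's mean sample inhibition plus 3 SD, cut at about 26% in these data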;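 note: 0% = ATP-challenged DMSO wells and 100% = DMSO wells without ATP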
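Test system: parental CHO cells; detection: calcium-sensitive Fluo-8 fluorescence; evaluation: percent inhibition of calcium signal; also added: ATP as calcium-mobilizing challenge; repeats: one well per compound; control set: ATP-challenged DMSO wells low, unchallenged DMSO wells high; compound: single nominal dose of 5.6 µM per compound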
GPR7 antag – GPR7 receptor antagonists, primary screen, cell-based, fluorescence, single concentration; GPR7-expressing cells, fluorescence antagonist assay; 290,000 compounds, 1.1% hits; Neuropeptides B/W receptor type 1 (Homo sapiens), P48145; inhibition, % at 4.4 µM; in the data active = inhibition above about 16%, passing the limit was not always enough;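 note: cells stimulated with the agonist NPW; 0% = agonist with vehicle and 100% = vehicle without agonist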
GPR7 antag cf – GPR7 receptor antagonists, confirmation, cell-based, fluorescence, single concentration. shares compounds with GPR7 antag. inhibition, % at 4.4 µM. 2,400 compounds, 52% hits. AID 1952, 2009. GPR7-expressing cells, calcium fluorescence antagonist mode; in the data active = inhibition above about 24%;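 note: stimulated with the GPR7 agonist NPW; 0% = agonist plus vehicle and 100% = vehicle alone without agonist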
MCHR1 antag – MCHR1 antagonists in cells, counter-screen for GPR7 antagonist project, cell-based, fluorescence, human; 2,400 compounds, 62% hits; shares compounds with GPR7 antag; AID 2148, 2009; MCHR1-expressing cells, fluorescence antagonist assay; inhibition, % at 4.4 µM; in the data active = inhibition above about 22%;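 note: 0% = vehicle with agonist and 100% = vehicle without agonist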
* = called active by the depositor; nt = not tested or not shown. An excerpt weighted towards active compounds, which were near 4.5% of everything screened.

SMILES	TAAR1 antag	OX1R antag-1	OX1R antag-2	TAAR1 agonist	CHO parental Ca	GPR7 antag	GPR7 antag cf	MCHR1 antag
O=c1c2c(nc3cc(-c4ccc(F)cc4)[nH]n13)CCC2	-6	16	4	1	12	30*	-13	8
CCCCn1c(N)c(N(Cc2ccccc2OC)C(=O)COc2ccccc2C#N)c(=O)[nH]c1=O	-14	-2	12	0	-13	27*	2	3
CCOC(=O)C1CCN(C(=O)c2ccc3c(c2)NC(=O)/C(=C/c2ccccc2)S3)CC1	14	-24	-2	-2	-15	13	nt	nt
COc1cccc(C2=NOC(C(=O)NC(C)C)C2)c1 (configuration not stated)	3	-17	11	5	-7	26*	1	3
O=C(Nc1ccc(Cl)c(Cl)c1)Nc1ccon1	14	11	-1	23	13	35*	35*	65*
CCOC(=O)C1(CCOc2ccccc2)CCN(Cc2ccc(OC)c(COC)c2)CC1	6	5	6	7	21	36*	36*	52*
CCCNC(=O)c1cc(C2CCCCN2C(=O)CCCc2ccccc2)on1 (configuration not stated)	-19	nt	nt	2	nt	nt	nt	nt
CC(C)[C@H](CO)N(Cc1cccc(F)c1)c1nc(Nc2cccc(Cl)c2)c2ncn(C(C)C)c2n1	73*	33	3	53*	37*	nt	nt	nt
CS(=O)(=O)N(Cc1ccc(Cl)cc1)c1ccc(C(=O)N2CCN(c3ccccc3)CC2)cc1	34	24	5	13	34*	21*	38*	46*
CN(C)CCNS(=O)(=O)c1ccc(N2CCN(c3ccc(F)cc3)CC2)c([N+](=O)[O-])c1	15	-8	23	20	5	23*	36*	32*
O=c1oc2ccccc2c(O)c1/C=N/c1ncccn1	-7	-6	47	2	-6	nt	nt	nt
COc1ccc(C2O[C@@H](C)[C@@H]3C(=O)N4CCc5c([nH]c6ccccc56)[C@@H]4C[C@@H]3N2C)cc1 (some centres not stated)	-12	nt	nt	0	nt	nt	nt	nt
CC(C)(C)c1ccc(NC(=O)COC(=O)c2ccc3ncsc3c2)cc1	-2	-4	4	6	-11	nt	nt	nt
CC(C)CNS(=O)(=O)c1ccc(CCC(=O)N2CCN(c3ccc(F)cc3)CC2)cc1	8	-9	31	7	-14	30*	7	42*
O=C(NCCc1ccccc1)c1nc(CS(=O)(=O)c2ccc(Cl)cc2)no1	7	-23	0	5	-20	8	nt	nt
CC(CCn1cccn1)NC(=O)c1cc(COc2ccc(F)cc2Cl)on1 (configuration not stated)	9	-26	-4	2	-10	34*	-7	14
COc1cc(OC)cc(C(=O)Nc2nc(CC(=O)NCCc3ccccc3)cs2)c1	33	-19	28	5	-40	nt	nt	nt
CC(C)c1cc(N2CCN(C(=O)c3ccco3)CC2)n2c(nc3ccccc32)c1C#N	29	-29	17	5	-20	25*	-9	3
O=S(=O)(NCc1cccnc1)c1ccc2c(c1)OCCO2	-3	0	3	9	-1	23*	-19	17
COc1ccccc1N(C)S(=O)(=O)c1ccc(Cl)c(C(=O)NNC(=O)c2ccccc2O)c1	-15	-15	47	4	-15	-13	nt	nt
C=CCOc1ccc(CN(C)CC(=O)Nc2ccc3c(c2)CCC3)cc1	13	-34	11	9	-11	24*	1	33*
CCOc1ccc(N(C)S(=O)(=O)c2cc(-c3cc(C)no3)ccc2C)cc1	65*	12	20	2	10	32*	17	74*
COc1ccccc1-c1cnc(C(O)c2ccc(SC)cc2)[nH]1 (configuration not stated)	5	nt	nt	5	nt	nt	nt	nt
O=C(NCCN1CCOCC1)c1ccc(Cl)c([N+](=O)[O-])c1	-7	-8	12	11	-5	-11	nt	nt
COC(=O)c1ccc(NC(=O)C2CCN(C(=O)Nc3ccccc3)CC2)cc1	-4	-3	0	2	-10	nt	nt	nt
SMILES	TAAR1 antag	OX1R antag-1	OX1R antag-2	TAAR1 agonist	CHO parental Ca	GPR7 antag	GPR7 antag cf	MCHR1 antag
Nc1ncnc2c1ncn2[C@@H]1O[C@H](C(=O)N[C@@H](CO)Cc2ccccc2)[C@@H](O)[C@H]1O	-10	nt	nt	2	nt	nt	nt	nt
c1ccc2c(-c3[nH]ncc3CNCCCn3ncc4ccccc43)cccc2c1	-10	-23	17	24	22	22*	27*	52*
CCc1nc2ccc(C(=O)NCc3ccc4c(c3)OCO4)cn2c1N(C)C(=O)Cc1ccccc1	-7	nt	nt	1	nt	nt	nt	nt
CCCCNC(=NCc1cccc(C(F)(F)F)c1)Nc1ccccc1	13	-23	15	18	-23	44*	49*	31*
Cc1nc2ccc([N+](=O)[O-])cc2c(=O)n1Cc1cccc(Br)c1	29	-15	28	6	7	47*	32*	35*
CS(=O)(=O)c1ccc2nc(NC(=O)c3ccc(NS(=O)(=O)c4ccc(F)c(F)c4)cc3)sc2c1	6	-4	5	2	6	5	nt	nt
COc1cccc(N=Cc2c(O)c3ccccc3oc2=O)c1	17	-30	8	1	-14	28*	-4	31*
O=c1c2cc(NC(=S)NCCN3CCCCCC3)ccc2nc2n1CCCCC2	-14	-26	9	1	-14	-3	nt	nt
O=C(O)c1ccccc1C(=O)Nc1ccc(Oc2cccc(C(F)(F)F)c2)nc1	-3	-2	14	-1	-16	-1	nt	nt
COc1cccc(C(C)(O)c2nc(-c3cnc4ccccc4c3)cs2)c1 (configuration not stated)	35	nt	nt	4	nt	nt	nt	nt
COc1ccc(NC(=O)/C(Cl)=C(/Cl)S(=O)Cc2ccc(Cl)cc2)cn1 (configuration not stated)	52*	nt	nt	5	nt	30*	80*	93*
COc1ccc(CN(C)CC(O)COC(c2ccc(OC)cc2)c2ccc(OC)cc2)cc1 (configuration not stated)	3	12	4	15	8	28*	42*	31*
Cc1cc(Nc2cc(Cl)cc(Cl)c2)cc(=O)n1-c1cc(Cl)cc(Cl)c1	-13	nt	nt	1	nt	nt	nt	nt
Cc1csc(Sc2ccc([N+](=O)[O-])cc2C(=O)OCC(=O)NC2CCCC(C)C2C)n1 (configuration not stated)	6	-30	5	10	-16	-10	nt	nt
CCOC(=O)C(=O)N(C)c1c(CC)nc2c(OCc3ccccc3OC)cccn12	-30	nt	nt	2	nt	nt	nt	nt

Source: PubChem BioAssay (The Scripps Research Institute Molecular Screening Center)
